From ChEMBL document CHEMBL4350976, “Sequence modification of heptapeptide selected by phage display as homing device for HT-29 colon cancer cells to improve the anti-tumour activity of drug delivery systems” (Eur J Med Chem, 2019)
Where a SMILES comes first, the peptide text is derived from it. The star is where a group is joined. X1 = COc1cccc2c1C(=O)c1c(O)c3c(c(O)c1C2=O)C[C@@](O)(/C(C)=N/OCC(=O)*)C[C@@H]3O[C@H]1C[C@H](N)[C@H](O)[C@H](C)O1

Tests used:
[1] = Stability in 2.5% fetal bovine serum containing medium at 30 uM measured after 24 hrs by LC/MS analysis; type: ADME, cell-free, Bos taurus; settings: cattle
How it was run: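 Conjugates (30 μM) were incubated at 37 °C in medium containing 2.5% FBS. Samples were taken at 0, 3, 6 and 24 h, quenched with acetic acid, lyophilised, desalted on C18 spin columns and analysed by LC-MS. Cleavage products were identified by mass.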

[2] = system: OVCAR-3; experiment: Cytostatic activity against human OVCAR3 cells preincubated for 24 hrs under serum free condition followed by compound washout and further incubation for 48 hrs in presence of serum by MTT assay; type: functional, cell-based
How it was run: (§1)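 Cells were grown at 37 °C in 5% CO2 in medium with 10% heat-inactivated FBS (20% for OVCAR-3) plus penicillin/streptomycin. The medium was RPMI-1640 for most lines, DMEM for U-87 MG and MRC-5, and IMDM for PE/CA-PJ lines. Seeding was 3×10^3–10×10^3 cells per well. Cells had 24 h compound exposure, a wash, and 48 h further culture. Read-out was MTT, normalized to untreated cells and fitted by nonlinear regression for IC50.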

[3] = system: DU-145; experiment: Cytostatic activity against human DU145 cells preincubated for 24 hrs under serum free condition followed by compound washout and further incubation for 48 hrs in presence of serum by MTT assay; type: functional, cell-based; how it was run: as §1
[4] = Cytostatic activity against human PECAPJ41 cells preincubated for 24 hrs under serum free condition followed by compound washout and further incubation for 48 hrs in presence of serum by MTT assay; type: functional, cell-based; how it was run: as §1
[5] = system: HepG2; experiment: Potency index, ratio of compound IC50 to Daunomycin IC50 for human HepG2 cells preincubated for 24 hrs under serum free condition followed by compound washout and further incubation for 48 hrs in presence of serum by MTT assay; type: functional
[6] = system: HT-29; experiment: Cytotoxicity against human HT-29 cells assessed as reduction in cell viability by measuring decrease in fluorescence intensity at 100 uM incubated for 3 hrs by flow cytometry; type: cell-based; settings: ht-29, 3 h
[7] = Stability in serum free medium at 30 uM incubated for 3 hrs by LC/MS analysis
How it was run: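 Conjugates (30 μM) were incubated at 37 °C in serum-free medium. Samples were taken at 0 and 3 h, quenched with acetic acid, lyophilised, desalted on C18 spin columns and analysed by LC-MS.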

[8] = Drug metabolism in rat liver lysosomes homogenate assessed as Dau-containing metabolite formation at 0.05 ug/ul after 24 hrs by LC-MS analysis; type: ADME, subcellular, Lysosome; settings: tissue homogenate
How it was run: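 Conjugates and rat liver lysosomal homogenate were each used at 0.05 µg/µL. Samples were taken at 0, 1, 3, 6 and 24 h. Metabolites were identified by LC-MS on a C18 column with a formic acid/acetonitrile gradient.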

[9] = system: HCT-116; experiment: Cytostatic activity against human HCT116 cells preincubated for 24 hrs under serum free condition followed by compound washout and further incubation for 48 hrs in presence of serum by MTT assay; type: functional, cell-based; how it was run: as §1
[10] = system: A2058; experiment: Potency index, ratio of compound IC50 to Daunomycin IC50 for human A2058 cells preincubated for 24 hrs under serum free condition followed by compound washout and further incubation for 48 hrs in presence of serum by MTT assay; type: functional
[11] = Retention time of the compound using 0.1% TFA in water and 0.1% TFA in acetonitrile-water (80:20 v/v) as eluents by RP-HPLC analysis; type: physicochemical
How it was run: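 Analytical RP-HPLC. Eluent A was 0.1% TFA in water and eluent B was 0.1% TFA in acetonitrile-water (80:20, v/v). Gradient: 0% B held to 5 min, then to 90% B at 50 min. Flow 1 mL/min, detection at 220 nm. The column was a Phenomenex Aeris Peptide XB-C18 (250×4.6 mm, 3.6 μm) or a Nucleosil C18 (5 μm, 100 Å, 250×4.6 mm), depending on the conjugate series.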

[12] = system: HT-29; experiment: Cytostatic activity against human HT-29 cells preincubated for 24 hrs under serum free condition followed by compound washout and further incubation for 48 hrs in presence of serum by MTT assay; type: functional, cell-based
How it was run: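 HT-29 cells were exposed to the compound for 24 h, washed, and kept a further 48 h. Viability was read by MTT. Absorbances were normalized to untreated controls and fitted by nonlinear regression to dose-response curves to give IC50.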

[13] = system: HT-29; experiment: Potency index, ratio of compound IC50 to Daunomycin IC50 for human HT-29 cells preincubated for 24 hrs under serum free condition followed by compound washout and further incubation for 48 hrs in presence of serum by MTT assay; type: functional
[14] = system: MDA-MB-231; experiment: Cytostatic activity against human MDA-MB-231 cells preincubated for 24 hrs under serum free condition followed by compound washout and further incubation for 48 hrs in presence of serum by MTT assay; type: functional, cell-based; how it was run: as §1
[15] = system: A549; experiment: Cytostatic activity against human A549 cells preincubated for 24 hrs under serum free condition followed by compound washout and further incubation for 48 hrs in presence of serum by MTT assay; type: functional, cell-based; how it was run: as §1
[16] = system: U-87 MG; experiment: Potency index, ratio of compound IC50 to Daunomycin IC50 for human U87 cells preincubated for 24 hrs under serum free condition followed by compound washout and further incubation for 48 hrs in presence of serum by MTT assay; type: functional, U-87MG ATCC
[17] = system: 4T1; experiment: Potency index, ratio of compound IC50 to Daunomycin IC50 for mouse 4T1 cells preincubated for 24 hrs under serum free condition followed by compound washout and further incubation for 48 hrs in presence of serum by MTT assay; type: functional
[18] = Potency index, ratio of compound IC50 to Daunomycin IC50 for human PECAPJ41 cells preincubated for 24 hrs under serum free condition followed by compound washout and further incubation for 48 hrs in presence of serum by MTT assay; type: functional
[19] = system: NCI-H1650; experiment: Cytostatic activity against human NCI-H1650 cells preincubated for 24 hrs under serum free condition followed by compound washout and further incubation for 48 hrs in presence of serum by MTT assay; type: functional, cell-based; how it was run: as §1
[20] = system: A549; experiment: Potency index, ratio of compound IC50 to Daunomycin IC50 for human A549 cells preincubated for 24 hrs under serum free condition followed by compound washout and further incubation for 48 hrs in presence of serum by MTT assay; type: functional
[21] = system: DU-145; experiment: Potency index, ratio of compound IC50 to Daunomycin IC50 for human DU145 cells preincubated for 24 hrs under serum free condition followed by compound washout and further incubation for 48 hrs in presence of serum by MTT assay; type: functional
[22] = Solubility of compound; type: physicochemical
[23] = system: HepG2; experiment: Cytostatic activity against human HepG2 cells preincubated for 24 hrs under serum free condition followed by compound washout and further incubation for 48 hrs in presence of serum by MTT assay; type: functional, cell-based; how it was run: as §1
[24] = system: NCI-H1975; experiment: Potency index, ratio of compound IC50 to Daunomycin IC50 for human NCI-H1975 cells preincubated for 24 hrs under serum free condition followed by compound washout and further incubation for 48 hrs in presence of serum by MTT assay; type: functional
[25] = system: B16; experiment: Potency index, ratio of compound IC50 to Daunomycin IC50 for mouse B16 cells preincubated for 24 hrs under serum free condition followed by compound washout and further incubation for 48 hrs in presence of serum by MTT assay; type: functional
[26] = Drug uptake in human HT-29 cells incubated for 3 hrs by flow cytometry; type: ADME, cell-based; settings: ht-29, 3 h
How it was run: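 HT-29 cells were exposed to 100 µM conjugate for 3 h. Flow cytometry recorded the percentage of Dau-positive cells and the mean fluorescence intensity, in duplicate.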

## COc1cccc2c1C(=O)c1c(O)c3c(c(O)c1C2=O)C[C@@](O)(/C(C)=N/OCC(=O)N[C@@H](CC(C)C)C(=O)N[C@@H](CCCNC(=N)N)C(=O)N[C@@H](CCCNC(=N)N)C(=O)N[C@@H](Cc1ccc(O)cc1)C(=O)N[C@H](C(=O)N[C@@H](Cc1cnc[nH]1)C(=O)N[C@@H](CC(C)C)C(=O)N[C@@H](Cc1ccccc1)C(=O)N[C@@H](Cc1ccc(O)cc1)C(=O)N[C@@H](C)C(=O)N[C@H](C(N)=O)[C@@H](C)O)C(C)C)C[C@@H]3O[C@H]1C[C@H](N)[C@H](O)[C@H](C)O1 (X1-LRRYVHLFYAT-NH2)
[1]
  Stability: Stable
[2]
  IC50: 11.3 µM
[3]
  IC50: 3.5 µM
[4]
  IC50: 4.3 µM
[5]
  Ratio IC50: 220.2
[6]
  Activity: Toxic
[7]
  Stability: Stable
[8]
  Drug metabolism: Metabolite_Detected
[9]
  IC50: 7.2 µM
[10]
  Ratio IC50: 104.5
[11]
  Retention time: 31.2 to 33.2 min
[12]
  IC50: 6.5 to 11.6 µM
[13]
  Ratio IC50: 57.1
[14]
  IC50: 4.6 µM
[15]
  IC50: 5.9 µM
[16]
  Ratio IC50: 236.9
[17]
  Ratio IC50: 284.6
[18]
  Ratio IC50: 165.7
[19]
  IC50: 2.9 µM
[20]
  Ratio IC50: 86.1
[21]
  Ratio IC50: 142.3
[22]
  solubility: Soluble
[23]
  IC50: 4.7 µM
[24]
  Ratio IC50: 279.9
[25]
  Ratio IC50: 335.4
[26]
  Drug uptake: Dose-dependent effect
